The test system of one series is MCF7. Briefly: Growth inhibition of human MCF7 cells after 72 hrs by MTT assay. The class given is functional. The conditions noted are these: MCF7, 72 h.
The test system of another series is SK-MEL-28. The series is described as follows: Growth inhibition of pro-apoptotic stimuli-resistant human SK-MEL-28 cells after 72 hrs by MTT assay. The series is classed as functional. To be noted: SK-MEL-28, 72 h. The method, boiled down:
(§1)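 Cells seeded at 10,000 to 40,000 cells/mL depending on cell type and allowed to attach for 24 h. They were then cultured 72 h with or without compound (untreated control). Living cells were measured by MTT reduction to formazan, read at 570 nm against a 630 nm reference. GI50 was derived from the growth levels.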
Background: Tetrazolium assays rely on reduction of a dye to a coloured formazan, in cell work by metabolically active cells.

A short description of series [1]: Growth inhibition of pro-apoptotic stimuli-sensitive human Hs683 cells after 72 hrs by MTT assay. The series is classed as functional. To be noted: Hs 683, 72 h. The method, boiled down:
as §1

The next series relates to A549. The series is described as follows: Growth inhibition of pro-apoptotic stimuli-resistant human A549 cells after 72 hrs by MTT assay. The class given is functional. The conditions noted are these: A549, 72 h. The method, boiled down: as §1
The subject of another series is T98G. The series is described as follows: Growth inhibition of pro-apoptotic stimuli-resistant human T98G cells after 72 hrs by MTT assay. The series is classed as functional. The method, boiled down: as §1
Series [2] is described as follows: Growth inhibition of pro-apoptotic stimuli-resistant human U373 cells after 72 hrs by MTT assay. The class given is functional, U-373MG ATCC. To be noted: U373 MG. A digest of the protocol:
as §1

The subject of another series is PC-3. The series is described as follows: Growth inhibition of human PC3 cells after 72 hrs by MTT assay. The class given is functional. To be noted: PC-3, 72 h.
Series [3] in a line: Chemical stability of the compound at pH 5 to 7.4. The class given is physicochemical. The conditions noted are these: buffer.
The test system of a further series is B16-F10. The series is described as follows: Growth inhibition of pro-apoptotic stimuli-sensitive mouse B16F10 cells after 72 hrs by MTT assay. The series is classed as functional. The conditions noted are these: B16-F10, 72 h. The method, boiled down: as §1
A short description of series [4]: Ratio of lycorine GI50 to compound GI50 for pro-apoptotic stimuli-resistant human U373 cells after 72 hrs by MTT assay. The class given is functional, U-373MG ATCC.

As to `CCCCCCCCCCCCCCCC(=O)O[C@H]1[C@H]2c3cc4c(cc3CN3CCC(=C[C@@H]1O)[C@H]23)OCO4`, the 50% growth inhibitory concentration (GI50) (as a rule, the concentration giving 50% growth inhibition) with MCF7 worked out at 32 µM; in the series with SK-MEL-28, 35 µM; in [1] it was 27 µM; with A549, 26 µM; with T98G, 7 µM; in series [2] it was 24 µM. The values for the 50% growth inhibitory concentration (GI50) in the series on PC-3 and in the series on B16-F10 were 29 µM and 28 µM, respectively. Further, in [3], the Stability stood at 3 days.
For the compound `CCCCCCCCCCCCCCCCCC(=O)O[C@H]1[C@H]2c3cc4c(cc3CN3CCC(=C[C@@H]1O)[C@H]23)OCO4`, the GI50 in the series on MCF7 is 38 µM; in the series with SK-MEL-28, 34 µM; in series [1] it was 24 µM; in the series on A549 it was 23 µM; with T98G, 16 µM; in series [2], 8 µM. Also, the GI50 with PC-3 was found to be 26 µM; in the series with B16-F10, 23 µM. The same compound yielded a Stability in [3] of 3 days.
Regarding `CCCCCCCC/C=C\CCCCCCCC(=O)O[C@H]1[C@H]2c3cc4c(cc3CN3CCC(=C[C@@H]1O)[C@H]23)OCO4`, the 50% growth inhibitory concentration (GI50) in the series on MCF7 worked out at 30 µM; in the series on SK-MEL-28, 30 µM; in [1], 14 µM; in the series with A549, 14 µM; in the series with T98G, 0.8 µM; in series [2] it was 4 µM. Further, the GI50 with PC-3 is 22 µM; in the series on B16-F10 it was 21 µM. In addition, the Stability in [3] is 3 days.
Regarding `CC/C=C\C/C=C\C/C=C\C/C=C\C/C=C\C/C=C\CCC(=O)O[C@H]1[C@H]2c3cc4c(cc3CN3CCC(=C[C@@H]1O)[C@H]23)OCO4`, the 50% growth inhibitory concentration (GI50) in the series with MCF7 came out at 21 µM; in the series on SK-MEL-28, 25 µM; in [1] it was 20 µM; in the series on A549 it was 15 µM; in the series with T98G it was 3 µM; in [2], 8 µM. Further, the GI50 with PC-3 stood at 19 µM; in the series with B16-F10 it was 18 µM. The same compound yielded a Stability in series [3] of 3 days.
On to `CC(=O)Oc1cc2ccn3c(=O)c4cc5c(cc4c(c1)c23)OCO5`, for which the GI50 with MCF7 was determined as 7 µM; in the series with SK-MEL-28 it was 21 µM; in [1] it was 14 µM; with A549, 18 µM; in the series on T98G it was 18 µM; in series [2] it was 5 µM. Further, the GI50 in the series on PC-3 turned out to be 21 µM; in the series with B16-F10, 5 µM.
For `CC(C)(C)OC(=O)O[C@H]1[C@H]2c3cc4c(cc3CN3CCC(=C[C@@H]1OC(=O)OC(C)(C)C)[C@H]23)OCO4`, the concentration for 50% growth inhibition (GI50) came to 5 µM in the series on MCF7; 20 µM with SK-MEL-28; 9 µM in series [1]; 3 µM in the series with A549; 4 µM with T98G; 4 µM in [2]. The results for the GI50 with PC-3 and in the series on B16-F10 were 22 µM and 4 µM, respectively.
For the compound `CCOC(=O)C[C@@]12C=C[C@@H](OC(C)=O)[C@H]3c4cc5c(cc4CN(CC1)[C@@H]32)OCO5`, the GI50 (with MCF7; in the series on SK-MEL-28; in series [1]; in the series on A549; in the series with T98G; in series [2]) was above 100 µM throughout. Besides, the GI50 in the series on PC-3 was above 100 µM; in the series on B16-F10 it was 79 µM.
Consider `CCC(=O)O[C@H]1[C@H]2c3cc4c(cc3CN3CCC(=C[C@@H]1OC(=O)CC)[C@H]23)OCO4`, for which the concentration for 50% growth inhibition (GI50) with MCF7 came to 22 µM; in the series with SK-MEL-28, 43 µM; in series [1], 8 µM; in the series with A549, 4 µM; in the series on T98G, 0.6 µM; in [2], 3 µM. The results for the GI50 with PC-3 and in the series on B16-F10 were 41 µM and 29 µM, respectively.
Take `C=CCO[C@H]1[C@H]2c3cc4c(cc3CN3CCC(=C[C@@H]1OCC=C)[C@H]23)OCO4` [DIALLYLLYCORINE]: the concentration for 50% growth inhibition (GI50) in the series on MCF7 amounted to 0.2 µM; with SK-MEL-28, 6 µM; in [1], 2 µM; in the series with A549, 4 µM; with T98G, 4 µM; in series [2] it was 0.03 µM. The GI50 with PC-3 stood at 1 µM; in the series on B16-F10, 4 µM. For the same compound, in [4], the RatioGI50 came out at 100.
On to `O[C@H]1[C@H]2c3cc4c(cc3CN3CCC(=C[C@@H]1O)[C@H]23)OCO4` [LYCORINE], for which the GI50 is 4 µM in the series on MCF7; 4 µM with SK-MEL-28; 0.9 µM in series [1]; 0.9 µM with A549; 3 µM with T98G; 3 µM in [2]. Further, the GI50 in the series with PC-3 was found to be 4 µM; with B16-F10, 2 µM.

For the origin of these results see ChEMBL document CHEMBL1921724, “In search of a cytostatic agent derived from the alkaloid lycorine: synthesis and growth inhibitory properties of lycorine derivatives” (Bioorg Med Chem, 2011).
